Data: ChEMBL document CHEMBL1828552, “Synthesis and studies of novel 2-(4-cyano-3-trifluoromethylphenyl amino)-4-(quinoline-4-yloxy)-6-(piperazinyl/piperidinyl)-s-triazines as potential antimicrobial, antimycobacterial and anticancer agents” (2011)
Converted amounts (≈) assume the structure as drawn.

Tests used:
Aspergillus fumigatus [1] = assay: Antifungal activity against 10^5 CFU/mL Aspergillus fumigatus MTCC 343 after 48 hrs by agar streak dilution method; assay type: functional; conditions: MTCC 343, 48 h
Procedure, shortened: (§1)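 Agar streak dilution for fungi. Stock 100 µg/mL in DMSO; graded amounts were mixed into molten Sabouraud dextrose agar and poured at 4–5 mm depth. Serial dilutions ran over […]. About 10⁵ CFU/mL inoculum was applied, with incubation at 37 ± 1 °C for 48 h. MIC was read from the dilution series.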

Bacillus cereus [2] = assay: Antibacterial activity against 10^5 CFU/mL Bacillus cereus MTCC 619 after 24 hrs by disc diffusion technique; assay type: functional
Procedure, shortened: (§2)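 Disc diffusion on Mueller–Hinton agar poured 5 mm deep. The surface was swabbed with a 10⁵ CFU/mL […] suspension. Filter-paper discs 6.25 mm in diameter were soaked in compound in DMSO and placed on the agar. Plates were incubated 24 h at 37 ± 1 °C, and the inhibition zone was measured in mm. A DMSO disc served as blank.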

Bacillus cereus [3] = assay: Antibacterial activity against 10^5 CFU/mL Bacillus cereus MTCC 619 after 24 hrs by agar streak dilution method; assay type: functional; conditions: MTCC 619, 24 h
Procedure, shortened: (§3)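 Agar streak dilution. Stock 100 µg/mL in DMSO; graded amounts were mixed into molten nutrient agar and poured at 4–5 mm depth. Plates carried serial dilutions over […]. About 10⁵ CFU/mL of each bacterium was applied, and plates were incubated at 37 ± 1 °C for 24 h. MIC was read from the dilution series.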

Escherichia coli [4] = assay: Antibacterial activity against 10^5 CFU/mL Escherichia coli MTCC 739 after 24 hrs by agar streak dilution method; assay type: functional; conditions: MTCC 739, 24 h; procedure, shortened: as §3
Staphylococcus aureus [5] = assay: Antibacterial activity against 10^5 CFU/mL Staphylococcus aureus MTCC 96 after 24 hrs by agar streak dilution method; assay type: functional; conditions: MTCC 96, 24 h; procedure, shortened: as §3
Aspergillus niger [6] = assay: Antifungal activity against 10^5 CFU/mL Aspergillus niger MTCC 282 after 48 hrs by agar streak dilution method; assay type: functional; conditions: MTCC 282, 48 h; procedure, shortened: as §1
Proteus vulgaris [7] = assay: Antibacterial activity against 10^5 CFU/mL Proteus vulgaris MTCC 1771 after 24 hrs by agar streak dilution method; assay type: functional; conditions: MTCC 1771, 24 h; procedure, shortened: as §3
Aspergillus niger [8] = assay: Antifungal activity against 10^5 CFU/mL Aspergillus niger MTCC 282 after 48 hrs by disc diffusion technique; assay type: functional
Pseudomonas aeruginosa [9] = assay: Antibacterial activity against 10^5 CFU/mL Pseudomonas aeruginosa MTCC 741 after 24 hrs by agar streak dilution method; assay type: functional; conditions: MTCC 741, 24 h; procedure, shortened: as §3
Aspergillus clavatus [10] = assay: Antifungal activity against 10^5 CFU/mL Aspergillus clavatus MTCC 1323 after 48 hrs by disc diffusion technique; assay type: functional
Candida albicans [11] = assay: Antifungal activity against 10^5 CFU/mL Candida albicans MTCC 183 after 48 hrs by agar streak dilution method; assay type: functional; conditions: MTCC 183, 48 h; procedure, shortened: as §1
Proteus vulgaris [12] = assay: Antibacterial activity against 10^5 CFU/mL Proteus vulgaris MTCC 1771 after 24 hrs by disc diffusion technique; assay type: functional; procedure, shortened: as §2
Klebsiella pneumoniae [13] = assay: Antibacterial activity against 10^5 CFU/mL Klebsiella pneumoniae MTCC 109 after 24 hrs by agar streak dilution method; assay type: functional; conditions: MTCC 109, 24 h; procedure, shortened: as §3
Aspergillus clavatus [14] = assay: Antifungal activity against 10^5 CFU/mL Aspergillus clavatus MTCC 1323 after 48 hrs by agar streak dilution method; assay type: functional; conditions: MTCC 1323, 48 h; procedure, shortened: as §1
Salmonella typhi [15] = assay: Antibacterial activity against 10^5 CFU/mL Salmonella typhi MTCC 733 after 24 hrs by disc diffusion technique; assay type: functional, Salmonella enterica subsp. enterica serovar Typhi
Procedure, shortened: (§4)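 Disc diffusion. Mueller-Hinton agar autoclaved 120 °C 30 min, poured 5 mm deep. Surface swabbed with 10⁵ CFU/mL suspension […]. 6.25 mm filter-paper discs soaked in compound in DMSO; DMSO-only disc as blank. Incubated 37 ± 1 °C, 24 h for bacteria or 48 h for fungi. Ciprofloxacin and ketoconazole discs as reference drugs. Inhibition zone measured in mm.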

Shigella flexneri [16] = assay: Antibacterial activity against 10^5 CFU/mL Shigella flexneri MTCC 1457 after 24 hrs by disc diffusion technique; assay type: functional; procedure, shortened: as §2
Shigella flexneri [17] = assay: Antibacterial activity against 10^5 CFU/mL Shigella flexneri MTCC 1457 after 24 hrs by agar streak dilution method; assay type: functional; conditions: MTCC 1457, 24 h; procedure, shortened: as §3
Aspergillus fumigatus [18] = assay: Antifungal activity against 10^5 CFU/mL Aspergillus fumigatus MTCC 343 after 48 hrs by disc diffusion technique; assay type: functional
Staphylococcus aureus [19] = assay: Antibacterial activity against 10^5 CFU/mL Staphylococcus aureus MTCC 96 after 24 hrs by disc diffusion technique; assay type: functional; procedure, shortened: as §2
Escherichia coli [20] = assay: Antibacterial activity against 10^5 CFU/mL Escherichia coli MTCC 739 after 24 hrs by disc diffusion technique; assay type: functional; procedure, shortened: as §2
[21] = tested on: Mycobacterium tuberculosis; assay: Antimycobacterial activity against 10^4 to 10^7 CFU/mL Mycobacterium tuberculosis H37Rv after 24 hrs measured after 28 days post-inoculation; assay type: functional
Procedure, shortened: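 Secondary MIC on Lowenstein-Jensen medium. DMSO dilutions (50, 25, 12.5, 6.25, […]) added to L.J. medium, then inspissated. Tubes incubated at 37 ± 1 °C for 24 h, then streaked with 5×10⁴ H37Rv bacilli per tube. Growth read at 12, 22 and 28 days against drug-free controls. MIC = no colonies or fewer than 20 colonies.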

Klebsiella pneumoniae [22] = assay: Antibacterial activity against 10^5 CFU/mL Klebsiella pneumoniae MTCC 109 after 24 hrs by disc diffusion technique; assay type: functional; procedure, shortened: as §2
DU-145 = assay: Cytotoxicity against […] human DU145 cells after 48 hrs by SRB assay; assay type: functional; conditions: DU-145, 48 h
Procedure, shortened: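 SRB assay in DU-145 cells grown in RPMI 1640 with 10% FBS and 2 mM L-glutamine. Cells were plated and held 24 h before addition of four 10-fold concentrations. After 48 h, cells were TCA-fixed, stained with 0.4% SRB and read at 540 nm. GI50, TGI and LC50 were derived against time-zero and control wells; each value is the mean of three experiments.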

Pseudomonas aeruginosa [23] = assay: Antibacterial activity against 10^5 CFU/mL Pseudomonas aeruginosa MTCC 741 after 24 hrs by disc diffusion technique; assay type: functional; procedure, shortened: as §2
Candida albicans [24] = assay: Antifungal activity against 10^5 CFU/mL Candida albicans MTCC 183 after 48 hrs by disc diffusion technique; assay type: functional
Salmonella typhi [25] = assay: Antibacterial activity against 10^5 CFU/mL Salmonella typhi MTCC 733 after 24 hrs by agar streak dilution method; assay type: functional, Salmonella enterica subsp. enterica serovar Typhi; conditions: Salmonella enterica, MTCC 733, 24 h
Shigella flexneri [26] = assay: Antibacterial activity against 10^5 CFU/mL Shigella flexneri MTCC 1457 at 100 ug/ml after 24 hrs by disc diffusion technique; assay type: functional; conditions: MTCC 1457, 24 h, read-out: IZ; procedure, shortened: as §2
Bacillus cereus [27] = assay: Antibacterial activity against 10^5 CFU/mL Bacillus cereus MTCC 619 at 100 ug/ml after 24 hrs by disc diffusion technique; assay type: functional; conditions: MTCC 619, 24 h, read-out: IZ; procedure, shortened: as §2
Pseudomonas aeruginosa [28] = assay: microbe, parasite or virus in culture; conditions: MTCC 741, 24 h, read-out: IZ
Proteus vulgaris [29] = assay: Antibacterial activity against 10^5 CFU/mL Proteus vulgaris MTCC 1771 at 100 ug/ml after 24 hrs by disc diffusion technique; assay type: functional; conditions: MTCC 1771, 24 h, read-out: IZ; procedure, shortened: as §2
Salmonella typhi [30] = assay: Antibacterial activity against 10^5 CFU/mL Salmonella typhi MTCC 733 at 100 ug/ml after 24 hrs by disc diffusion technique; assay type: functional, Salmonella enterica subsp. enterica serovar Typhi; conditions: Salmonella enterica, MTCC 733, 24 h; read-out: IZ; procedure, shortened: as §4
Klebsiella pneumoniae [31] = assay: microbe, parasite or virus in culture; conditions: MTCC 109, 24 h, read-out: IZ
Escherichia coli [32] = assay: microbe, parasite or virus in culture; conditions: MTCC 739, 24 h, read-out: IZ
Staphylococcus aureus [33] = assay: Antibacterial activity against 10^5 CFU/mL Staphylococcus aureus MTCC 96 at 100 ug/ml after 24 hrs by disc diffusion technique; conditions: MTCC 96, 24 h, read-out: IZ
Aspergillus niger [34] = assay: Antifungal activity against 10^5 CFU/mL Aspergillus niger MTCC 282 at 100 ug/ml after 48 hrs by disc diffusion technique; assay type: functional; conditions: MTCC 282, 48 h, read-out: IZ; procedure, shortened: as §4
Aspergillus clavatus [35] = assay: Antifungal activity against 10^5 CFU/mL Aspergillus clavatus MTCC 1323 at 100 ug/ml after 48 hrs by disc diffusion technique; assay type: functional; conditions: MTCC 1323, 48 h, read-out: IZ; procedure, shortened: as §4
Candida albicans [36] = assay: Antifungal activity against 10^5 CFU/mL Candida albicans MTCC 183 at 100 ug/ml after 48 hrs by disc diffusion technique; assay type: functional; conditions: MTCC 183, 48 h, read-out: IZ; procedure, shortened: as §4
Aspergillus fumigatus [37] = assay: Antifungal activity against 10^5 CFU/mL Aspergillus fumigatus MTCC 343 at 100 ug/ml after 48 hrs by disc diffusion technique; assay type: functional; conditions: MTCC 343, 48 h, read-out: IZ; procedure, shortened: as §4

`CC1CC(C)CN(c2nc(Nc3ccc(C#N)c(C(F)(F)F)c3)nc(Oc3ccnc4ccccc34)n2)C1` (configuration not stated) was tested, and the MIC (Aspergillus fumigatus [1]) was 50 µg/mL (≈ 96.2 µM), the “inhibition zone (IZ)” value (Bacillus cereus [2]) was 25 mm and the MIC (Bacillus cereus [3]) was 12.5 µg/mL (≈ 24.1 µM). The MIC (Escherichia coli [4]) was 12.5 µg/mL (≈ 24.1 µM), the MIC (Staphylococcus aureus [5]) was 6.25 µg/mL (≈ 12 µM) and the MIC (Aspergillus niger [6]) was 50 µg/mL (≈ 96.2 µM). The MIC (Proteus vulgaris [7]) was 6.25 µg/mL (≈ 12 µM), the “inhibition zone (IZ)” value (Aspergillus niger [8]) was 23 mm and the MIC (Pseudomonas aeruginosa [9]) was 12.5 µg/mL (≈ 24.1 µM). The “inhibition zone (IZ)” value (Aspergillus clavatus [10]) was 26 mm, the MIC (Candida albicans [11]) was 100 µg/mL (≈ 192 µM) and the “inhibition zone (IZ)” value (Proteus vulgaris [12]) was 27 mm. For the same compound, the MIC (Klebsiella pneumoniae [13]) was 25 µg/mL (≈ 48.1 µM), the MIC (Aspergillus clavatus [14]) was 25 µg/mL (≈ 48.1 µM) and the “inhibition zone (IZ)” value (Salmonella typhi [15]) was 27 mm. For the same compound, the “inhibition zone (IZ)” value (Shigella flexneri [16]) was 25 mm, the MIC (Shigella flexneri [17]) was 12.5 µg/mL (≈ 24.1 µM) and the “inhibition zone (IZ)” value (Aspergillus fumigatus [18]) was 25 mm. For the same compound, the “inhibition zone (IZ)” value (Staphylococcus aureus [19]) was 27 mm, the “inhibition zone (IZ)” value (Escherichia coli [20]) was 25 mm and the MIC99 [21] was 3.12 µg/mL (≈ 6.01 µM). For the same compound, the “inhibition zone (IZ)” value (Klebsiella pneumoniae [22]) was 23 mm, the GI50 (DU-145) was 27.2 µM and the LC50 (concentration giving 50% net cell kill relative to time zero) (DU-145) was > 100 µM. For the same compound, the TGI (DU-145) was 68 µM, the “inhibition zone (IZ)” value (Pseudomonas aeruginosa [23]) was 24 mm and the “inhibition zone (IZ)” value (Candida albicans [24]) was 18 mm. It also gave an MIC (Salmonella typhi [25]) of 12.5 µg/mL (≈ 24.1 µM).
In the case of `O=C(O)c1cn(C2CC2)c2cc(N3CCNCC3)c(F)cc2c1=O` [CIPROFLOXACIN], the MIC (Bacillus cereus [3]) is reported as ≤ 1 µg/mL, the MIC (Escherichia coli [4]) is reported as ≤ 1 µg/mL and the MIC (Staphylococcus aureus [5]) is reported as ≤ 1 µg/mL. The zone of inhibition at 100 µg/mL (Shigella flexneri [26]) was 32 mm, the MIC (Proteus vulgaris [7]) was ≤ 1 µg/mL and the MIC (Pseudomonas aeruginosa [9]) was ≤ 1 µg/mL. The zone of inhibition at 100 µg/mL (Bacillus cereus [27]) was 31 mm, the zone of inhibition at 100 µg/mL (Pseudomonas aeruginosa [28]) was 33 mm and the MIC (Klebsiella pneumoniae [13]) was ≤ 1 µg/mL. For the same compound, the MIC (Shigella flexneri [17]) was ≤ 3 µg/mL, the zone of inhibition at 100 µg/mL (Proteus vulgaris [29]) was 31 mm and the zone of inhibition at 100 µg/mL (Salmonella typhi [30]) was 30 mm. The zone of inhibition at 100 µg/mL (Klebsiella pneumoniae [31]) was 33 mm, the zone of inhibition at 100 µg/mL (Escherichia coli [32]) was 32 mm and the zone of inhibition at 100 µg/mL (Staphylococcus aureus [33]) was 30 mm. The MIC (Salmonella typhi [25]) was ≤ 1 µg/mL.
In the case of `CC(=O)N1CCN(c2ccc(OCC3COC(Cn4ccnc4)(c4ccc(Cl)cc4Cl)O3)cc2)CC1` (configuration not stated) [KETOCONAZOLE], the MIC (Aspergillus fumigatus [1]) is reported as ≤ 1 µg/mL, the MIC (Aspergillus niger [6]) is reported as ≤ 3 µg/mL and the MIC (Candida albicans [11]) is reported as ≤ 1 µg/mL. The zone of inhibition at 100 µg/mL (Aspergillus niger [34]) was 30 mm, the zone of inhibition at 100 µg/mL (Aspergillus clavatus [35]) was 31 mm and the zone of inhibition at 100 µg/mL (Candida albicans [36]) was 33 mm. The MIC (Aspergillus clavatus [14]) was ≤ 1 µg/mL and the zone of inhibition at 100 µg/mL (Aspergillus fumigatus [37]) was 29 mm.
